Laboratory results taken from ChEMBL document CHEMBL5034013, “Discovery of VNRX-7145 (VNRX-5236 Etzadroxil): An Orally Bioavailable β-Lactamase Inhibitor for Enterobacterales Expressing Ambler Class A, C, and D Enzymes” (J Med Chem, 2021).

Legend:
Escherichia coli [1] = test: Antibacterial activity against Escherichia coli expressing CTX-M-15/TEM-1 assessed as concentration required to restore ceftibuten activity incubated for 16 to 20 hrs in presence of 1 ug/ml ceftibuten by broth microdilution method; assay type: functional; conditions: time 16-20 hrs
Klebsiella pneumoniae [2] = test: Antibacterial activity against Klebsiella pneumoniae expressing SHV-12/TEM-1 assessed as concentration required to restore ceftibuten activity incubated for 16 to 20 hrs in presence of 1 ug/ml ceftibuten by broth microdilution method; assay type: functional; conditions: time 16-20 hrs
Escherichia coli [3] = test: Antibacterial activity against Escherichia coli 786978 expressing KPC assessed as concentration required to restore ceftibuten activity incubated for 16 to 20 hrs in presence of 1 ug/ml ceftibuten by broth microdilution method; assay type: functional; conditions: time 16-20 hrs
Klebsiella pneumoniae [4] = test: Antibacterial activity against Klebsiella pneumoniae 156309 expressing SHV-11/TEM-1/KPC-2 assessed as concentration required to restore ceftibuten activity incubated for 16 to 20 hrs in presence of 1 ug/ml ceftibuten by broth microdilution method; assay type: functional; conditions: time 16-20 hrs
Escherichia coli [5] = test: Antibacterial activity against Escherichia coli J53 expressing SHV-5/TEM-1/AmpC assessed as concentration required to restore ceftibuten activity incubated for 16 to 20 hrs in presence of 1 ug/ml ceftibuten by broth microdilution method; assay type: functional; conditions: time 16-20 hrs
Klebsiella pneumoniae [6] = test: Antibacterial activity against Klebsiella pneumoniae 196477 expressing AmpC/CMY-2/TEM-1/CTX-M-15 assessed as concentration required to restore ceftibuten activity incubated for 16 to 20 hrs in presence of 1 ug/ml ceftibuten by broth microdilution method; assay type: functional; conditions: time 16-20 hrs
Escherichia coli [7] = test: Antibacterial activity against Escherichia coli 664507 expressing OXA-48 assessed as concentration required to restore ceftibuten activity incubated for 16 to 20 hrs in presence of 1 ug/ml ceftibuten by broth microdilution method; assay type: functional; conditions: time 16-20 hrs
Method in brief: (§1)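 Tested against a 25-strain challenge panel of clinical E. coli and K. pneumoniae isolates carrying ESBL (n = 5), KPC (n = 11), class C (n = 4) or OXA-48 (n = 5) β-lactamases. Ceftibuten was held at 1 μg/mL while the BLI concentration varied. The read-out was the BLI concentration that rescued ceftibuten activity.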

Klebsiella pneumoniae [8] = test: Antibacterial activity against Klebsiella pneumoniae expressing OXA-48 assessed as concentration required to restore ceftibuten activity incubated for 16 to 20 hrs in presence of 1 ug/ml ceftibuten by broth microdilution method; assay type: functional; conditions: time 16-20 hrs
Escherichia coli [9] = test: (§2) In vivo antibacterial activity against Escherichia coli expressing TEM-1/CTX-M-15 infected in C3H/HeJ mouse assessed as log10 reduction in CFU in kidney at 1 to 300 mg/kg, sc administered every 12 hrs for 3 days starting from 4 days post infection and measured at 7 days post infection (reference value: 6.7 log10CFU); assay type: functional; conditions: dose 1-300 mg/kg; time 3 day
Escherichia coli [10] = test: as §2, with “bladder” for “kidney”, “5.8” for “6.7”; assay type: functional; conditions: dose 1-300 mg/kg; time 3 day
Escherichia coli [11] = test: as §2, with “urine” for “kidney”; assay type: functional; conditions: dose 1-300 mg/kg; time 3 day
Escherichia coli [12] = test: Antibacterial activity against Escherichia coli expressing TEM-1/SHV-12 assessed as concentration required to restore ceftibuten activity incubated for 16 to 20 hrs in presence of 1 ug/ml ceftibuten by broth microdilution method; assay type: functional; conditions: time 16-20 hrs
Escherichia coli [13] = test: Antibacterial activity against Escherichia coli expressing CTX-M-2 assessed as concentration required to restore ceftibuten activity incubated for 16 to 20 hrs in presence of 1 ug/ml ceftibuten by broth microdilution method; assay type: functional; conditions: time 16-20 hrs
[14] = Inhibition of bacterial beta-lactamase SHV-5 using cefotaxime as substrate preincubated for 15 mins followed by substrate addition and measured after 10 mins by spectrophotometric analysis; design: species or system Bacteria
Method in brief: (§3)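 IC50 is the mean of duplicate runs on separate days. A run was repeated automatically if it differed by more than 20% from the previous result.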

[15] = Inhibition of bacterial beta-lactamase KPC-2 using imipenem as substrate preincubated for 15 mins followed by substrate addition and measured after 10 mins by spectrophotometric analysis; design: species or system Bacteria; method in brief: as §3
[16] = Inhibition of bacterial beta-lactamase AmpC using nitrocefin as substrate preincubated for 15 mins followed by substrate addition and measured after 10 mins by spectrophotometric analysis; design: species or system Bacteria; method in brief: as §3
[17] = Inhibition of bacterial beta-lactamase OXA-48 using nitrocefin as substrate preincubated for 15 mins followed by substrate addition and measured after 10 mins by spectrophotometric analysis; design: species or system Bacteria; method in brief: as §3
Klebsiella pneumoniae [18] = test: Antibacterial activity against Klebsiella pneumoniae expressing TEM-1/SHV-12 assessed as concentration required to restore ceftibuten activity incubated for 16 to 20 hrs in presence of 1 ug/ml ceftibuten by broth microdilution method; assay type: functional; conditions: time 16-20 hrs
Klebsiella pneumoniae [19] = test: Antibacterial activity against Klebsiella pneumoniae expressing SHV-5/KPC-2/TEM-1 assessed as concentration required to restore ceftibuten activity incubated for 16 to 20 hrs in presence of 1 ug/ml ceftibuten by broth microdilution method; assay type: functional; conditions: time 16-20 hrs
Escherichia coli [20] = test: Antibacterial activity against Escherichia coli expressing AmpC/SHV-12/CTX-M-15/TEM-1 assessed as concentration required to restore ceftibuten activity incubated for 16 to 20 hrs in presence of 1 ug/ml ceftibuten by broth microdilution method; assay type: functional; conditions: time 16-20 hrs
Klebsiella pneumoniae [21] = test: Antibacterial activity against Klebsiella pneumoniae expressing SHV-1/TEM-1/KPC-2 assessed as concentration required to restore ceftibuten activity incubated for 16 to 20 hrs in presence of 1 ug/ml ceftibuten by broth microdilution method; assay type: functional; conditions: time 16-20 hrs
Klebsiella pneumoniae [22] = test: Antibacterial activity against Klebsiella pneumoniae expressing SHV-11/TEM-1/KPC-3 assessed as concentration required to restore ceftibuten activity incubated for 16 to 20 hrs in presence of 1 ug/ml ceftibuten by broth microdilution method; assay type: functional; conditions: time 16-20 hrs
Klebsiella pneumoniae [23] = test: Antibacterial activity against Klebsiella pneumoniae expressing SHV-12/TEM-1/KPC-2/AmpC assessed as concentration required to restore ceftibuten activity incubated for 16 to 20 hrs in presence of 1 ug/ml ceftibuten by broth microdilution method; assay type: functional; conditions: time 16-20 hrs
Klebsiella pneumoniae [24] = test: Antibacterial activity against Klebsiella pneumoniae expressing KPC-3/TEM-1/AmpC assessed as concentration required to restore ceftibuten activity incubated for 16 to 20 hrs in presence of 1 ug/ml ceftibuten by broth microdilution method; assay type: functional; conditions: time 16-20 hrs
Escherichia coli [25] = test: Antibacterial activity against Escherichia coli 849121 expressing KPC assessed as concentration required to restore ceftibuten activity incubated for 16 to 20 hrs in presence of 1 ug/ml ceftibuten by broth microdilution method; assay type: functional; conditions: time 16-20 hrs
Klebsiella pneumoniae [26] = test: Antibacterial activity against Klebsiella pneumoniae 845661 expressing KPC assessed as concentration required to restore ceftibuten activity incubated for 16 to 20 hrs in presence of 1 ug/ml ceftibuten by broth microdilution method; assay type: functional; conditions: time 16-20 hrs
Klebsiella pneumoniae [27] = test: Antibacterial activity against Klebsiella pneumoniae 845670 expressing KPC assessed as concentration required to restore ceftibuten activity incubated for 16 to 20 hrs in presence of 1 ug/ml ceftibuten by broth microdilution method; assay type: functional; conditions: time 16-20 hrs
Escherichia coli [28] = test: Antibacterial activity against Escherichia coli SI-P026TC expressing CMY-2/TEM-1 assessed as concentration required to restore ceftibuten activity incubated for 16 to 20 hrs in presence of 1 ug/ml ceftibuten by broth microdilution method; assay type: functional; conditions: time 16-20 hrs
Klebsiella pneumoniae [29] = test: Antibacterial activity against Klebsiella pneumonia 217917 expressing CMY-2/TEM-1 assessed as concentration required to restore ceftibuten activity incubated for 16 to 20 hrs in presence of 1 ug/ml ceftibuten by broth microdilution method; assay type: functional; conditions: time 16-20 hrs; method in brief: as §1
Klebsiella pneumoniae [30] = test: Antibacterial activity against Klebsiella pneumonia DOV expressing OXA-48 assessed as concentration required to restore ceftibuten activity incubated for 16 to 20 hrs in presence of 1 ug/ml ceftibuten by broth microdilution method; assay type: functional; conditions: time 16-20 hrs; method in brief: as §1
Klebsiella pneumoniae [31] = test: Antibacterial activity against Klebsiella pneumonia SI-C05 expressing OXA-48 assessed as concentration required to restore ceftibuten activity incubated for 16 to 20 hrs in presence of 1 ug/ml ceftibuten by broth microdilution method; assay type: functional; conditions: time 16-20 hrs; method in brief: as §1
Escherichia coli [32] = test: Antibacterial activity against Escherichia coli 664520 expressing OXA-48 assessed as concentration required to restore ceftibuten activity incubated for 16 to 20 hrs in presence of 1 ug/ml ceftibuten by broth microdilution method; assay type: functional; conditions: time 16-20 hrs; method in brief: as §1

For `Nc1nc(/C(=C/CC(=O)O)C(=O)N[C@@H]2C(=O)N3C(C(=O)O)=CCS[C@H]23)cs1` [CEFTIBUTEN], the Activity (Escherichia coli [1]) was 128 µg/mL, the Activity (Klebsiella pneumoniae [2]) was 32 µg/mL and the Activity (Escherichia coli [3]) was 8 µg/mL. It also gave an Activity (Klebsiella pneumoniae [4]) of 256 µg/mL, an Activity (Escherichia coli [5]) of 256 µg/mL and an Activity (Klebsiella pneumoniae [6]) of 4 µg/mL. It also gave an Activity (Escherichia coli [7]) of 128 µg/mL, an Activity (Klebsiella pneumoniae [8]) of 256 µg/mL and an Activity (Escherichia coli [9]) of 2 log10CFU/ml. The Activity (Escherichia coli [10]) was 2 log10CFU/ml and the Activity (Escherichia coli [11]) was 2 log10CFU/ml.
With `CC(=O)CCC(=O)N[C@H]1Cc2cccc(C(=O)O)c2OB1O` the Activity (Escherichia coli [12]) was 0.016 µg/mL, the Activity (Escherichia coli [13]) was “<=0.002 ug ml-1” and the IC50 [14] was 25 nM. The IC50 [15] was 116 nM, the IC50 [16] was 8 nM and the IC50 [17] was 1450 nM. The Activity (Escherichia coli [1]) was 0.12 µg/mL, the Activity (Klebsiella pneumoniae [2]) was 0.06 µg/mL and the Activity (Escherichia coli [3]) was 1 µg/mL. For the same molecule, the Activity (Klebsiella pneumoniae [4]) was 2 µg/mL, the Activity (Escherichia coli [5]) was 0.03 µg/mL and the Activity (Klebsiella pneumoniae [6]) was 0.06 µg/mL. The Activity (Escherichia coli [7]) was 0.06 µg/mL, the Activity (Klebsiella pneumoniae [8]) was 4 µg/mL and the Activity (Klebsiella pneumoniae [18]) was 0.016 µg/mL. For the same molecule, the Activity (Klebsiella pneumoniae [19]) was “<=0.002 ug ml-1”, the Activity (Escherichia coli [20]) was 0.016 µg/mL and the Activity (Klebsiella pneumoniae [21]) was 4 µg/mL. It also gave an Activity (Klebsiella pneumoniae [22]) of 0.25 µg/mL, an Activity (Klebsiella pneumoniae [23]) of 0.5 µg/mL and an Activity (Klebsiella pneumoniae [24]) of 0.5 µg/mL. The Activity (Escherichia coli [25]) was “<=0.002 ug ml-1”, the Activity (Klebsiella pneumoniae [26]) was 4 µg/mL and the Activity (Klebsiella pneumoniae [27]) was “<=0.002 ug ml-1”. For the same molecule, the Activity (Escherichia coli [28]) was 0.5 µg/mL, the Activity (Klebsiella pneumoniae [29]) was 0.12 µg/mL and the Activity (Klebsiella pneumoniae [30]) was 0.06 µg/mL. The Activity (Klebsiella pneumoniae [31]) was 0.06 µg/mL and the Activity (Escherichia coli [32]) was 4 µg/mL.
